Data on 20 compounds can be found in ChEMBL document CHEMBL1124408, “3-aminopyridazine derivatives with atypical antidepressant, serotonergic, and dopaminergic activities” (J Med Chem, 1989).

Series [1] has as its system Mus musculus. The series can be described thus: Serotonergic activity was determined by measuring the potentiation of 5-hydroxytryptophan in mice upon ip administration. It is filed as functional. The method in brief: (§1)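 Drug was injected ip in distilled water/gum tragacanth to female CD1 mice (18-22 g) at multiple doses (7-20 mice/dose), 30 min before a threshold dose of L-5-HTP (200 mg/kg ip). Mice were held singly in small cages, and tremor was scored all-or-none over the 20 min after L-5-HTP.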

The subject of series [2] is Mus musculus. The series can be described thus: Antidepressant activity against reserpine induced ptosis in mice after intraperitoneal administration. It is filed as functional. To be noted: ip. The gist of the method:
(§2)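 Female CD1 mice (18-22 g) received the drug in distilled water/gum tragacanth ip at multiple doses (7-20 mice/dose), given together with reserpine (2 mg/kg iv). One hour later, palpebral ptosis (half or more of the lid closed) was scored all-or-none. Screening dose was at most 50% of the seizure threshold dose.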

The nature of series [3]: Compound was tested for acute toxicity in mice after intraperitoneal administration. It is filed as organism-based. To be noted: mouse, in vivo, ip. The method in brief: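 Female CD1 mice in groups of 5-10 received drug or vehicle (distilled water with gum tragacanth) ip. LD50 was derived graphically.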
For series [4], the system named is Mus musculus. The series is described as follows: Ability to modify turning behavior of mice after intraperitoneal administration. It is filed as functional. To be noted: ip, read-out: MED. The gist of the method:
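Female CD1 mice (25-30 g) were lesioned by stereotaxic injection of 6-OHDA (10 μg in 1 μL saline with 1 mg/mL ascorbic acid) into the right striatum under pentobarbitone (60 mg/kg ip). Seven days later, drug in distilled water/gum tragacanth was given ip at multiple doses (7-20 mice/dose). Ipsilateral turns were counted for 2 min starting 30 min post-dose.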

Series [5] is described as follows: Acute toxicity in mice after intraperitoneal administration. To be noted: mouse, in vivo, ip, LD50.
The subject of series [6] is Mus musculus. The series can be described thus: Serotonergic activity by measuring the potentiation of 5-hydroxy tryptophan in mice upon ip administration; value ranges from 4.4-5.7. It is filed as functional. The method in brief:
as §1

The subject of series [7] is Mus musculus. The series can be described thus: Compound was tested for antidepressant activity against reserpine induced ptosis in mice after intraperitoneal administration.; value ranges from 5.9-7.3. To be noted: ip. It is filed as functional. The method in brief:
as §2

Series [8] concerns Mus musculus. The series can be described thus: Compound was tested for antidepressant activity against reserpine induced ptosis in mice after intraperitoneal administration; 50% activity at this maximal tested dose. It is filed as functional. To be noted: ip. The gist of the method: as §2
In series [9] the test system is Mus musculus. The series is described as follows: Serotonergic activity by measuring the potentiation of 5-hydroxy tryptophan in mice upon ip administration; value ranges from 3.0-4.0. It is filed as functional. The method in brief:
as §1

Series [10] relates to Mus musculus. The series is described as follows: Compound was tested for antidepressant activity against reserpine induced ptosis in mice after intraperitoneal administration.; value ranges from 5.9-6.7. It is filed as functional. To be noted: ip. The gist of the method: as §2
The subject of series [11] is Mus musculus. The series is described as follows: Compound was tested for antidepressant activity against reserpine induced ptosis in mice after intraperitoneal administration.; value ranges from 3.2-6.3. It is filed as functional. The settings on record: ip. The gist of the method:
as §2

Series [12] has as its system Mus musculus. The series is described as follows: Serotonergic activity by measuring the potentiation of 5-hydroxy tryptophan in mice upon ip administration; the value ranges from 3-38. It is filed as functional. The method in brief:
as §1

The subject of series [13] is Mus musculus. The series can be described thus: Compound was tested for antidepressant activity against reserpine induced ptosis in mice after intraperitoneal administration.; value ranges from 11-16. It is filed as functional. The settings on record: ip. The gist of the method: as §2
Series [14] has as its system Mus musculus. The series can be described thus: Compound was tested for antidepressant activity against reserpine induced ptosis in mice after intraperitoneal administration.; value ranges from 9-12. It is filed as functional. The settings on record: ip. The method in brief: as §2
The test system of series [15] is Mus musculus. The series is described as follows: Serotonergic activity by measuring the potentiation of 5-hydroxy tryptophan in mice upon ip administration; value ranges from 1.4-2.1. It is filed as functional. The gist of the method: as §1

Usually ED50 stands for the dose at which the effect has come halfway, by size or by number of responders. The LD50 is the dose expected to kill half of the subjects tested. Consider `Cc1cc(-c2ccccc2)nnc1NCCCN1CCOCC1`, for which the 50% effective dose (ED50) with Mus musculus [1] is more than 25 mg/kg; in the series with Mus musculus [2], more than 30 mg/kg. The same compound gave an LD50 in [3] of 66 mg/kg. Besides, the minimal effective dose with Mus musculus [4] is 2 mg/kg.
In the case of `NC(=O)c1cc(-c2ccccc2)nnc1NCCN1CCOCC1`, the ED50 was more than 60 mg/kg with Mus musculus [1] and more than 40 mg/kg in the series with Mus musculus [2]. The minimal effective dose with Mus musculus [4] stood at 2 mg/kg.
`Cc1cc(-c2ccccc2Cl)nnc1NCCN1CCOCC1` came in with a 50% effective dose (ED50) in the series on Mus musculus [2] of more than 5 mg/kg. In [5], this compound had an LD50 of 7 mg/kg. In addition, the minimal effective dose in the series on Mus musculus [4] came out at 1 mg/kg.
Regarding `N#Cc1cc(-c2ccccc2)nnc1NCCN1CCOCC1` [BAZINAPRINE], the 50% effective dose (ED50) in the series on Mus musculus [6] worked out at 5 mg/kg; in the series on Mus musculus [7] it was 6.6 mg/kg. Also, the minimal effective dose in the series with Mus musculus [4] was 0.1 mg/kg.
In turn, `Cc1cc(-c2ccc([N+](=O)[O-])cc2)nnc1NCCN1CCOCC1` gave a 50% lethal dose (LD50) in [5] of 35 mg/kg.
With `Cc1cccc(-c2cc(C)c(NCCN3CCOCC3)nn2)c1`, the values for the ED50 in the series with Mus musculus [1] and with Mus musculus [8] were more than 10 mg/kg and 10 mg/kg, respectively. Besides, the median lethal dose (LD50) in series [5] stood at 23 mg/kg. In the series with Mus musculus [4], the minimal effective dose is more than 2 mg/kg.
For `Cc1ccc(-c2cc(C)c(NCCN3CCOCC3)nn2)cc1`, the ED50 in the series with Mus musculus [1] and with Mus musculus [2] was more than 15 mg/kg each time. The compound also returned an LD50 in series [5] of 51 mg/kg. Besides, the minimal effective dose in the series with Mus musculus [4] is 0.5 mg/kg.
Consider `Clc1ccccc1Cc1cc(-c2ccccc2)nnc1NCCN1CCOCC1`, for which the ED50 in the series with Mus musculus [1] and in the series with Mus musculus [2] was more than 50 mg/kg throughout. In series [5], this compound gave an LD50 of 95 mg/kg. Besides, the minimal effective dose in the series on Mus musculus [4] came to 10 mg/kg.
For the compound `Cc1cc(C)c(NCCN2CCOCC2)nn1`, the ED50 in the series on Mus musculus [1] and with Mus musculus [2] was more than 50 mg/kg each time. In addition, in series [5], the LD50 is more than 100 mg/kg. Besides, the minimal effective dose in the series with Mus musculus [4] is more than 10 mg/kg.
Turning to `c1ccc(-c2cc(-c3ccccc3)c(NCCN3CCOCC3)nn2)cc1`, the ED50 was more than 25 mg/kg in the series with Mus musculus [1] and more than 50 mg/kg with Mus musculus [2]. Also, the median lethal dose (LD50) in series [5] stood at 150 mg/kg. Further, the minimal effective dose with Mus musculus [4] was more than 2 mg/kg.
Take `c1ccc(-c2ccc(NCCN3CCOCC3)nn2)cc1`: the ED50 stood at 3.7 mg/kg in the series on Mus musculus [9] and 6 mg/kg in the series with Mus musculus [10]. The compound further displayed an LD50 in series [5] of 250 mg/kg. In the series on Mus musculus [4], the minimal effective dose is 0.5 mg/kg.
As for `Br.Br.Cc1cc(-c2ccc(O)cc2)nnc1NCCN1CCOCC1` [MOXIRAPRINE DIBROMIDE], the figures for the median effective dose (ED50) in the series on Mus musculus [1] and in the series on Mus musculus [2] were more than 100 mg/kg and more than 40 mg/kg, respectively. Further, in [5], the LD50 is more than 300 mg/kg. In addition, in the series with Mus musculus [4], the minimal effective dose amounted to 0.1 mg/kg.
Take `CCc1cc(-c2ccccc2)nnc1NCCN1CCOCC1`: the 50% effective dose (ED50) with Mus musculus [1] and in the series on Mus musculus [2] was more than 10 mg/kg in each case. In addition, the LD50 in [5] was 31 mg/kg. In addition, the minimal effective dose in the series on Mus musculus [4] is 2 mg/kg.
`Cc1cc(-c2ccc3ccccc3c2)nnc1NCCN1CCOCC1` came in with an ED50 with Mus musculus [2] of more than 10 mg/kg. Besides, the LD50 in series [5] was 23 mg/kg. The minimal effective dose with Mus musculus [4] was more than 2 mg/kg.
As for `Cc1cc(C2CCCCC2)nnc1NCCN1CCOCC1`, the ED50 in the series on Mus musculus [11] was determined as 4.5 mg/kg; with Mus musculus [12], 16 mg/kg. The 50% lethal dose (LD50) in series [5] was determined as 43 mg/kg. Besides, the minimal effective dose with Mus musculus [4] was more than 10 mg/kg.
In the series on Mus musculus [2], `Cc1cc(-c2ccc(N)cc2)nnc1NCCN1CCOCC1` showed an ED50 of more than 5 mg/kg. Moreover, the 50% lethal dose (LD50) in series [5] stood at 15 mg/kg. Moreover, the minimal effective dose with Mus musculus [4] was more than 2 mg/kg.
In the case of `Cc1cc(-c2ccccc2)nnc1NCC(C)N1CCOCC1` (configuration not stated), the ED50 in the series with Mus musculus [1] is more than 15 mg/kg; in the series with Mus musculus [13], 13 mg/kg. This compound came in with a median lethal dose (LD50) in series [5] of 54 mg/kg. The minimal effective dose in the series on Mus musculus [4] was 2 mg/kg.
On to `CCN(CC)CCNc1nnc(-c2ccccc2)cc1C`, for which the median effective dose (ED50) in the series on Mus musculus [1] and with Mus musculus [2] was more than 30 mg/kg in each case. Also, in series [5], the LD50 is 80 mg/kg. For the same compound, the minimal effective dose in the series with Mus musculus [4] is more than 10 mg/kg.
On to `Cc1cc(-c2ccccc2)nnc1NCCCCN`, for which the ED50 with Mus musculus [1] is more than 30 mg/kg; in the series on Mus musculus [2] it was more than 50 mg/kg. Besides, the LD50 in series [5] amounted to 300 mg/kg. The minimal effective dose with Mus musculus [4] is 0.1 mg/kg.
For `Cc1cc(-c2ccsc2)nnc1NCCN1CCOCC1`, the ED50 in the series with Mus musculus [14] is 10 mg/kg; with Mus musculus [15] it was 1.7 mg/kg. In [5], this compound displayed an LD50 of 72 mg/kg. Besides, the minimal effective dose in the series with Mus musculus [4] is more than 10 mg/kg.
